CHOP inh = inhibitors of CHOP promoter induction, primary screen, cell-based, unfolded protein response, luciferase reporter; CHO-K1 CHOP-promoter luciferase, tunicamycin-induced, 15-18 h; inhibition, % at 10 µM; 220,000 compounds, 3.8% hits; AID 2732, 2010;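 active means compounds that reduced the stress-induced luciferase reporter signal by more than about 70% of percent inhibition, limit read from the data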;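 further: 0% = tunicamycin plus vehicle and 100% = wells without tunicamycin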
V-ATPase pHluor = regulators of yeast V-ATPase proton pumping, primary screen, pHLuorin cytosolic pH fluorescence; S. cerevisiae; response, % at 10 µM; 350,000 compounds, 0.37% hits; AID 504577, 2011; in the data active means response mostly above about 7.3%, no sharp cut-off; inactive means mostly below about 5.4%; further: actives read high
TbMetRS inhib = T. brucei MetRS inhibitors, primary screen, biochemical, luminescence; methionyl-tRNA synthetase (Trypanosoma brucei brucei); purified T. brucei MetRS, ATP depletion, Kinase-Glo luminescence; inhibition, % at 11.9 µM; 360,000 compounds, 0.4% hits; AID 624268, 2012;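 active means inhibition above a per-plate cutoff of the control wells' mean inhibition plus 3 SD, cut at about 5.5% in these data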;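 further: 0% = DMSO wells median and 100% = median of wells with control inhibitor compound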
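Test system: purified T. brucei MetRS enzyme. Also added: ATP, methionine and E. coli bulk tRNA substrates. Compound: 11.9 µM single point. Schedule: 15 min enzyme-compound preincubation, 2 h reaction, 10 min detection, 25 °C. Signal: luciferase luminescence of residual ATP, Kinase-Glo. Evaluation: percent inhibition versus plate control medians. Controls: DMSO wells, low control.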
UPR XBP1 act = activators of adaptive XBP1 UPR arm, primary screen, cell-based, CHO-XBP1 luciferase reporter, luminescence, uHTS | activation, % at 20 µM | IRE1-XBP1 UPR activation; percent of tunicamycin response, DMSO as zero | 330,000 compounds, 0.33% hits;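 active means versus positive control, 20 µM dose yields 30% or more activation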;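 further: 100% = tunicamycin at 10 µg/mL and 0% = DMSO only wells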
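Test system: CHO-XBP1 luciferase reporter cells | Buffer or medium: Serum-containing F12 medium, 10% FBS | Schedule: 6 h compound exposure at 37 °C, 5% CO2 | Detection: Steady-Glo luciferase glow luminescence, 10 min after reagent addition | Read-out basis: Activation, % of tunicamycin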
UPR CHOP act = activators of apoptotic CHOP UPR arm, primary screen, cell-based, CHO-CHOP luciferase reporter, luminescence, uHTS | UPR activation; percent of tunicamycin response over DMSO baseline | 330,000 compounds, 0.34% hits | activation, % at 10 µM | AID 449763, 2010;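 active means at 10 µM dose, activation of 40% or more, normalized to positive control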;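 further: 100% = tunicamycin at 10 µg/mL and 0% = DMSO alone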
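Evaluation: % reporter activation, DMSO baseline versus tunicamycin full activation; System: CHO-CHOP luciferase reporter cell line; Input: 500 cells/well; Incubation: 6 h compound treatment, 37 °C; Measured by: Steady-Glo luciferase luminescence; Dosing: one dose, 10 µM in 0.5% DMSO; Buffer or medium: F12 medium, 10% FBS; Benchmarks: positive tunicamycin 10 µg/mL, negative DMSO alone.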
TbMetRS confirm = T. brucei MetRS inhibitors, confirmation, biochemical, luminescence; AID 624412, 2012; T. brucei MetRS enzyme, luminescence (ATP depletion); 1,400 compounds, 93% hits; inhibition, % at 11.9 µM; shares compounds with TbMetRS inhib; in the data active means inhibition above about 7%
Jurkat tox = Jurkat T cell cytotoxicity, cytotoxicity control for T. brucei MetRS inhibitor project, luminescence, high throughput; shares compounds with TbMetRS inhib; Jurkat cells viability, ATP luminescence; 1,400 compounds, 12% hits; AID 624413, 2012; inhibition, % at 8.3 µM; in the data active means inhibition above about 15%;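 further: 0% = vehicle and 100% = reference inhibitor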
Tb MetRS inh FP = T. brucei MetRS inhibitors, orthogonal assay for T. brucei MetRS inhibitor project, biochemical, fluorescence polarization; shares compounds with TbMetRS inhib; purified T. brucei MetRS; inhibition, % at 11.9 µM; 1,400 compounds, 44% hits; in the data active means inhibition above about 17%;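 further: 0% = vehicle wells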
Active calls of the source: *; . = no result given. Many of the other results were omitted from the sample, so hits are more common in it than they were.

SMILES | CHOP inh | V-ATPase pHluor | TbMetRS inhib | UPR XBP1 act | UPR CHOP act | TbMetRS confirm | Jurkat tox | Tb MetRS inh FP
Cc1ccc(/C=[N+](/C)[O-])cc1 | 4 | 3 | -1 | -3 | -1 | . | . | .
COc1ccc(N2CCN(CCNC(=O)Nc3ccc(Cl)cc3)CC2)cc1 | 16 | -3 | 12* | 1 | -1 | 25* | 7 | 13
COc1ccc(NC(=O)C2CCN(S(=O)(=O)c3cn(C)nc3C)CC2)cc1 | . | 0 | 0 | 0 | -1 | . | . | .
NC(=O)[C@@H]1CCCN1Cc1c(C(=O)N2CCc3ccccc3C2)nc2ccc(Cl)cn12 | . | -3 | 0 | -3 | -1 | . | . | .
Cc1ccc(S(=O)(=O)NNC(=O)Nc2ccc(Cl)c(Cl)c2)cc1 | 19 | -1 | 12* | 1 | 0 | 13* | 1 | 10
CC(C)(C)[C@H]1C=C(C(=O)NCc2nc3ccccc3[nH]2)O[C@@H](OCc2ccc(CO)cc2)C1 | 13 | 2 | 62* | -2 | 1 | 87* | 7 | 61*
Cc1cc(NS(=O)(=O)c2ccc(NC(=O)CSc3nc4ncc(Br)cc4[nH]3)cc2)nc(C)n1 | 19 | 1 | 6.1* | -2 | -1 | 14* | -4 | 8
CC(C)(C)c1ccc(OCC(O)CN2CCOCC2)cc1 (stereo not drawn) | . | -2 | 1 | -1 | 2 | . | . | .
Cc1ccccc1OCCCC(=O)Nc1ccc(Br)cc1 | 96* | -4 | 6.4* | 0 | -2 | 8.2* | 20* | 10
Cc1cc(=O)n2c(n1)NC(=NCc1ccccc1)NC2c1ccccc1 (stereo not drawn) | 2 | -1 | 8.5* | 0 | 1 | 18* | 1 | 11
O=C(COC(=O)/C=C/c1cccc(C(F)(F)F)c1)Nc1cccc(S(=O)(=O)NC2=NCCC2)c1 | . | 1 | 0 | . | . | . | . | .
OCC1(Cc2ccccc2Cl)CCN(C/C=C/c2ccccc2)CC1 | 29 | -1 | 7.2* | -2 | 1 | 19* | 5 | 4
COc1ccc(Br)cc1CSC(=N)N | 6 | 0 | 11* | 0 | -2 | 2 | 9 | 2
Cc1ccc(Nc2nnc(SCC(=O)Nc3ccc(S(=O)(=O)N4CCOCC4)cc3)s2)cc1 | 26 | 4 | 8.5* | 0 | 4 | 15* | 5 | 14
O=C(Nc1ccc(S(=O)(=O)Nc2cnc3ccccc3n2)cc1)c1ccc(Cl)c([N+](=O)[O-])c1 | . | 1 | 12* | -1 | 1 | 24* | -1 | 7
COC(=O)[C@H](Cc1c[nH]c2ccccc12)NC(=O)NCc1ccc(OC)cc1 | . | 0 | 6.6* | -1 | 0 | 15* | -4 | 4
CCn1c2ccccc2c2cc(NC(=O)CSc3nnc(-c4ccc(OC)c(OC)c4)n3N)ccc21 | 42 | 2 | -2 | 2 | 2 | . | . | .
CSCCNC(=O)C1(C)CCN1C(=O)c1cc(C)n(C)n1 (stereo not drawn) | . | . | 0 | . | . | . | . | .
Cc1ccc2[nH]c(=O)c(CN(CCN3CCOCC3)C(=O)Nc3ccc(F)cc3)cc2c1 | -16 | 11 | 5.9* | -4 | 2 | 9.1* | 3 | 0
O=C(Nc1ccccc1)Nc1nnc(-c2cccs2)s1 | -23 | 0 | 2 | 2 | 7 | . | . | .
Cc1[nH]c(C)c(S(=O)(=O)Nc2cccc(Cl)c2C)c1C(=O)N1CCCCC1 | . | 1 | 24* | 3 | 0 | 41* | 1 | 20*
Clc1ccc(-c2nnc(SCc3nc4ccccc4[nH]3)o2)c(Cl)c1 | 29 | 0 | 78* | 3 | 1 | 101* | 5 | 90*

Bioassay records deposited in PubChem by several laboratories.
